ChEMBL document CHEMBL2150856, “Fluorinated N,N-dialkylaminostilbenes for Wnt pathway inhibition and colon cancer repression” (J Med Chem, 2011)
Values belong to the compound of their own block, whether it stands above or below them. Active and inactive are the calls of the source. The rule behind the calls is not given here.

Columns and labels:
LS174T [1] = assay: Inhibition of Wnt/beta-catenin in human LS174T cells assessed as reduction in c-Myc protein level at 10 uM by Western blotting; format: cell-based
LS174T [2] = assay: Inhibition of Wnt/beta-catenin in human LS174T cells assessed as effect on […] at 10 uM by Western blotting; format: cell-based
LS174T [3] = assay: Inhibition of Wnt/beta-catenin in human LS174T cells assessed as reduction in Axin-2 protein level at 10 uM by Western blotting; format: cell-based
[4] = Drug uptake in human LS 174T cells assessed as accumulation in nucleus after 2 hrs by confocal microscopy; format: ADME, cell-based; details: ls174t
Procedure, shortened: (§1)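 LS174 cells on cover glass exposed to 10 μM fluorescent compound for 2h, 6h, 12h or 24h, then fixed in 4% paraformaldehyde 20 min at room temperature, PBS-washed, mounted and imaged by confocal microscopy under 405nm excitation.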

[5] = Drug uptake in human LS 174T cells assessed as accumulation in nucleus after 12 hrs by confocal microscopy; format: ADME, cell-based; details: ls174t; procedure, shortened: as §1
[6] = Drug uptake in human LS 174T cells assessed as accumulation in cytoplasm after 2 hrs by confocal microscopy; format: ADME, cell-based; details: ls174t; procedure, shortened: as §1
LS174T [7] = assay: Inhibition of Wnt/beta-catenin in human LS 174T cells assessed as reduction in TCF4 protein level at 100 uM by Western blotting; format: cell-based
LS174T [8] = assay: Inhibition of Wnt/beta-catenin in human LS 174T cells assessed as reduction in pygopus2 protein level at 100 uM by Western blotting; format: cell-based
LS174T [9] = assay: Inhibition of Wnt/beta-catenin in human LS174T cells assessed as effect on […] at 100 uM by Western blotting; format: cell-based
LS174T [10] = assay: Inhibition of Wnt/beta-catenin in human LS174T cells assessed as reduction in survivin mRNA level at 100 uM after 36 hrs by RT-PCR analysis; format: cell-based
LS174T [11] = assay: Inhibition of Wnt/beta-catenin in human LS174T cells assessed as reduction in CD44 mRNA level at 100 uM after 36 hrs by RT-PCR analysis; format: cell-based
HCT-116 [12] = assay: Cytotoxicity against human HCT116 cells at 10 uM for 2 days by vi-cell cell viability analysis; format: functional, cell-based
Procedure, shortened: (§2)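 CRC cells treated with DMSO or inhibitor for 2d and 4d; cell number and viability counted on a Vi-Cell analyzer. HCT116 and SW480 kept in DMEM with 10% FBS; LS174T in RPMI with 5% FBS; all with 1% penicillin/streptomycin.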

SW480 [13] = assay: Cytotoxicity against human SW480 cells at 10 uM for 2 days by vi-cell cell viability analysis; format: functional, cell-based; procedure, shortened: as §2
SW480 [14] = assay: Cytotoxicity against human SW480 cells at 10 uM for 4 days by vi-cell cell viability analysis; format: functional, cell-based; procedure, shortened: as §2
LS174T [15] = assay: Inhibition of Wnt/beta-catenin in human LS174T cells assessed as reduction in Cyclin D1 protein level at 100 uM by Western blotting; format: cell-based
LS174T [16] = assay: Inhibition of Wnt/beta-catenin in human LS174T cells assessed as increase in p21WAF1/CIP1 protein level at 100 uM by Western blotting; format: cell-based
HEK-293T [17] = assay: Inhibition of LiCl-induced […] in human HEK293T cells transfected with TOP Flash assessed as decrease in luciferase expression at 100 uM after 12 hrs by dual luciferase reporter assay; format: cell-based
Procedure, shortened: (§3)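 HEK293T transiently transfected (calcium phosphate) with Super8xTOPFlash plus Renilla luciferase reporters; medium changed after 12h, then 6h later cells pretreated 12h with DMSO or inhibitor before stimulation with 25mM LiCl or Wnt3A-conditioned medium. After 12h, dual-luciferase read-out; triplicate wells, each experiment run at least twice.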

LS174T [18] = assay: Inhibition of Wnt/beta-catenin in human LS174T cells assessed as reduction in c-Myc mRNA level at 100 uM after 36 hrs by RT-PCR analysis; format: cell-based
HCT-116 [19] = assay: Cytotoxicity against human HCT116 cells at 10 uM for 4 days by vi-cell cell viability analysis; format: functional, cell-based; procedure, shortened: as §2
LS174T [20] = assay: Inhibition of Wnt/beta-catenin in human LS174T cells assessed as reduction in c-Myc protein level at 100 uM by Western blotting; format: cell-based
LS174T [21] = assay: Cytotoxicity against human LS 174T cells at 10 uM for 4 days by vi-cell cell viability analysis; format: functional, cell-based; procedure, shortened: as §2
LS174T [22] = assay: Inhibition of Wnt/beta-catenin in human LS174T cells assessed as reduction in Lgr5 mRNA level at 100 uM after 36 hrs by RT-PCR analysis; format: cell-based
LS174T [23] = assay: Inhibition of Wnt/beta-catenin in human LS174T cells assessed as reduction in cyclin B1 protein level at 100 uM by Western blotting; format: cell-based
LS174T [24] = assay: Inhibition of Wnt/beta-catenin in human LS174T cells assessed as reduction in Ki67 mRNA level at 100 uM after 36 hrs by RT-PCR analysis; format: cell-based
LS174T [25] = assay: Cytotoxicity against human LS 174T cells at 10 uM for 2 days by vi-cell cell viability analysis; format: functional, cell-based; procedure, shortened: as §2
HEK-293T [26] = assay: Inhibition of […] in human HEK293T cells transfected with TOP Flash assessed as decrease in luciferase expression at 100 uM after 12 hrs by dual luciferase reporter assay; format: cell-based; procedure, shortened: as §3
LS174T [27] = assay: Inhibition of Wnt/beta-catenin in human LS174T cells assessed as reduction in c-Myc protein level at 0.5 uM by Western blotting; format: cell-based
LS174T [28] = assay: Inhibition of Wnt/beta-catenin in human LS 174T cells assessed as reduction in pygopus2 mRNA level at 10 uM by RT-PCR analysis; format: cell-based
Mus musculus = assay: Toxicity in human LS 174T cells xenografted C57BL/6J athymic nude mouse assessed as change in body weight at 20 mg/kg/day, ip within 1 month; format: organism-based, LS174T; design: route intraperitoneal; details: in vivo
Procedure, shortened: (§4)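 LS174 cells (2 × 10^6) injected subcutaneously into both flanks of 6–8 week C57BL/6J athymic nude mice; mice randomized to two groups. Daily ip dosing at 20mg/kg/day in corn oil (50 μl/mouse); controls got corn oil alone. Body weight and tumor size (digital caliper) recorded twice weekly for one month; volume V=1/2LW^2 (mm3).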

LS174T [29] = assay: Inhibition of Wnt/beta-catenin in human LS174T cells assessed as reduction in Axin-2 protein level at 0.5 uM by Western blotting; format: cell-based
LS174T [30] = assay: Cytotoxicity against human LS 174T cells at 0.1 uM for 4 days by vi-cell cell viability analysis; format: functional, cell-based; procedure, shortened: as §2
LS174T [31] = assay: Inhibition of Wnt/beta-catenin in human LS 174T cells assessed as reduction in TCF4 protein level at 10 uM by Western blotting; format: cell-based
LS174T [32] = assay: Antitumor activity against human LS 174T cells xenografted in C57BL/6J athymic nude mouse assessed as reduction in tumor growth at 20 mg/kg/day, ip; format: functional, organism-based; procedure, shortened: as §4
LS174T [33] = assay: Inhibition of Wnt/beta-catenin in human LS 174T cells assessed as reduction in TCF4 mRNA level at 10 uM by RT-PCR analysis; format: cell-based
LS174T [34] = assay: Inhibition of Wnt/beta-catenin in human LS174T cells assessed as reduction in c-Myc protein level at 2.5 uM by Western blotting; format: cell-based
LS174T [35] = assay: Cytotoxicity against human LS 174T cells at 0.1 uM for 2 days by vi-cell cell viability analysis; format: functional, cell-based; procedure, shortened: as §2
LS174T [36] = assay: Inhibition of Wnt/beta-catenin in human LS 174T cells assessed as reduction in pygopus2 protein level at 10 uM by Western blotting; format: cell-based
LS174T [37] = assay: Inhibition of Wnt/beta-catenin in human LS 174T cells assessed as decrease in […] in nucleus using DAPI staining at 10 uM for 24 hrs by immunofluorescent microscopy; format: cell-based
Procedure, shortened: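 LS174 cells treated 24h with 10 μM compound or DMSO, fixed (4% paraformaldehyde, 20 min, RT), permeabilized with 0.3% Triton X-100, blocked in 5% goat serum 30 min. Stained overnight with anti-β-catenin (1:300), then Alexa-488 anti-rabbit IgG (1:500) 40 min; nuclei counterstained with DAPI; confocal imaging.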

LS174T [38] = assay: Inhibition of Wnt/beta-catenin in human LS174T cells assessed as reduction in Axin-2 protein level at 2.5 uM by Western blotting; format: cell-based
LS174T [39] = assay: Inhibition of Wnt/beta-catenin in human LS174T cells assessed as reduction in Axin-2 protein level at 30 uM by Western blotting; format: cell-based
LS174T [40] = assay: Inhibition of Wnt/beta-catenin in human LS174T cells assessed as reduction in c-Myc protein level at 30 uM by Western blotting; format: cell-based

SMILES: CN(C)c1ccc(/C=C/c2c(F)cc(F)cc2F)cc1
inhibition (LS174T [1]): Active
inhibition (LS174T [2]): inactive
inhibition (LS174T [3]): Active

SMILES: Fc1ccccc1/C=C/c1ccc(N(c2ccccc2)c2ccccc2)cc1
inhibition (LS174T [1]): inactive
inhibition (LS174T [2]): inactive
inhibition (LS174T [3]): inactive

SMILES: CN(C)c1ccc(CCc2c(F)cccc2F)cc1
inhibition (LS174T [1]): inactive
inhibition (LS174T [3]): inactive

SMILES: CN(C)c1ccccc1/C=C/c1c(F)cccc1F
inhibition (LS174T [1]): inactive
inhibition (LS174T [2]): inactive
inhibition (LS174T [3]): inactive

SMILES: CN(C)c1ccc(/C=C/c2c(F)ccc(F)c2F)cc1
inhibition (LS174T [1]): Active
inhibition (LS174T [2]): inactive
inhibition (LS174T [3]): Active

Drug uptake [4]: Active
Drug uptake [5]: Not Active
Drug uptake [6]: Active
SMILES: CCN(CC)c1ccc(/C=C/c2c(F)cccc2F)cc1
inhibition (LS174T [1]): Active
inhibition (LS174T [2]): inactive
inhibition (LS174T [3]): Active

SMILES: Oc1ccc(/C=C/c2cc(O)cc(O)c2)cc1
inhibition (LS174T [7]): Active
inhibition (LS174T [8]): Active
inhibition (LS174T [9]): inactive
inhibition (LS174T [10]): Active
inhibition (LS174T [11]): Active
Activity (HCT-116 [12]): Active
Activity (SW480 [13]): Active
Activity (SW480 [14]): Active
inhibition (LS174T [15]): Active
inhibition (LS174T [16]): Active
inhibition (HEK-293T [17]): Active
inhibition (LS174T [18]): Active
Activity (HCT-116 [19]): Active
inhibition (LS174T [20]): Active
Activity (LS174T [21]): Active
inhibition (LS174T [22]): Active
inhibition (LS174T [23]): Active
inhibition (LS174T [24]): Active
Activity (LS174T [25]): Active
inhibition (HEK-293T [26]): Active

SMILES: CN(C)c1ccc(/C=C/c2cccc(F)c2)cc1
inhibition (LS174T [1]): Active
inhibition (LS174T [2]): inactive
inhibition (LS174T [3]): Active

SMILES: CCN(CC)c1ccc(/C=C/c2ccccc2F)cc1
inhibition (LS174T [1]): Active
inhibition (LS174T [2]): inactive
inhibition (LS174T [3]): Active

SMILES: CN(C)c1ccc(/C=C/c2cc(F)ccc2F)cc1
inhibition (LS174T [1]): Active
inhibition (LS174T [2]): inactive
inhibition (LS174T [3]): Active

SMILES: CN(C)c1ccc(/C=C/c2ccccc2F)cc1
inhibition (LS174T [1]): Active
Activity (HCT-116 [12]): Active
Activity (SW480 [13]): Active
Activity (SW480 [14]): Active
Activity (HCT-116 [19]): Active
inhibition (LS174T [2]): inactive
Activity (LS174T [21]): Active
inhibition (LS174T [3]): Active
Activity (LS174T [25]): Active

SMILES: CN(C)c1ccc(/C=C/c2c(F)cccc2F)cc1
inhibition (LS174T [1]): Active
inhibition (LS174T [27]): Active
inhibition (LS174T [28]): inactive
Activity (Mus musculus): Non-toxic
inhibition (LS174T [29]): Active
Activity (LS174T [30]): Active
inhibition (LS174T [31]): Active
growth inhibition (GI) (LS174T [32]): Active
inhibition (LS174T [2]): inactive
inhibition (LS174T [33]): Active
inhibition (LS174T [34]): Active
Activity (LS174T [35]): Active
inhibition (LS174T [3]): Active
inhibition (LS174T [36]): Active
inhibition (LS174T [37]): Active
inhibition (LS174T [38]): Active

SMILES: CN(C)c1ccc(/C=C/c2cccc(F)c2F)cc1
inhibition (LS174T [1]): Active
inhibition (LS174T [2]): inactive
inhibition (LS174T [3]): Active

SMILES: CN(C)c1ccc(/C=C/c2ccc(F)cc2)cc1
inhibition (LS174T [2]): inactive

SMILES: CN(C)c1cccc(/C=C/c2c(F)cccc2F)c1
inhibition (LS174T [1]): inactive
inhibition (LS174T [2]): inactive
inhibition (LS174T [3]): inactive

SMILES: COc1cc(/C=C/c2ccc(O)cc2)cc(OC)c1
Activity (HCT-116 [12]): Active
Activity (SW480 [13]): Active
Activity (SW480 [14]): Active
Activity (HCT-116 [19]): Active
Activity (LS174T [21]): Active
Activity (LS174T [25]): Active

SMILES: CN(C)c1ccc(/C=C/c2ccccc2)cc1
inhibition (LS174T [1]): inactive
inhibition (LS174T [2]): inactive
inhibition (LS174T [39]): Active
inhibition (LS174T [3]): inactive
inhibition (LS174T [40]): Active

SMILES: Oc1ccc(/C=C\c2cc(O)cc(O)c2)cc1
inhibition (LS174T [15]): inactive
inhibition (LS174T [20]): inactive
